Screens deposited in PubChem by Johns Hopkins Ion Channel Center.
TRPC4 potent: allosteric potentiators of mouse TRPC4 channel. Q9QUQ5. HEK293 TRPC4beta/mu-opioid, DAMGO EC20, Fluo-4 Ca2+ flux; hits give high values. B-score at 10 µM. 310,000 compounds, 0.42% hits. AID 2227;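 active = B-score of calcium response area above 5 SD of library B-scores, with initial fluorescence ratio within 5 SD of library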
Target sequence (Q9QUQ5 whole entry, looked up): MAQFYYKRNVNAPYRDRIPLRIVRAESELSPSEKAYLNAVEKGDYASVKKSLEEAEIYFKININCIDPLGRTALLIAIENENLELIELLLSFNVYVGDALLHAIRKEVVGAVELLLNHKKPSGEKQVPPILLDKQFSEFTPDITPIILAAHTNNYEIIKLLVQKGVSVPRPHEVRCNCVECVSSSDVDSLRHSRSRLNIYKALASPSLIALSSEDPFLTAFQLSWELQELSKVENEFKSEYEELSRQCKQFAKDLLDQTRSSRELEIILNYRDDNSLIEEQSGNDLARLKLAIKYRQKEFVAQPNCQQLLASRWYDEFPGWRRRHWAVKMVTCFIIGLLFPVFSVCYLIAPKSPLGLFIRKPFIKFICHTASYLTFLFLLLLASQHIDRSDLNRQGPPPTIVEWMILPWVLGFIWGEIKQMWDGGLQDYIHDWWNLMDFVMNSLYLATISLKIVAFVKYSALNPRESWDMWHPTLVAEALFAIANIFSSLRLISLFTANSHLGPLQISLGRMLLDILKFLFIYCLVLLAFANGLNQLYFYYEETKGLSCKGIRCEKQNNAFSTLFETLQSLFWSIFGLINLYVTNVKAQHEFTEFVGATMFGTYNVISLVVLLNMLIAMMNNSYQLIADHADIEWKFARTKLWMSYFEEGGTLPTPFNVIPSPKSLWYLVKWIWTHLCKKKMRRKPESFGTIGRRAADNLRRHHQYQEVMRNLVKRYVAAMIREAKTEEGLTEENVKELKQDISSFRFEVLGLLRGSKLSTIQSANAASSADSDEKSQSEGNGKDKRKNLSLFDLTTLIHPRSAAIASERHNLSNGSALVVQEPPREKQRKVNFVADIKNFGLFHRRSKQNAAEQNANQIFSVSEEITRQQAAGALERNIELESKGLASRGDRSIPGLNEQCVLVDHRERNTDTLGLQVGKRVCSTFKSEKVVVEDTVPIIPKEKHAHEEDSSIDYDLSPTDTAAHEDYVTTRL
TRPC4 agonist: opens the mouse TRPC4 cation channel; B-score at 10 µM; 310,000 compounds, 0.49% hits; HEK293 TRPC4beta/mu-opioid, Fluo4 calcium fluorescence; hits give high values;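 active = B-score above 5 SD of library B-scores, and initial fluorescence ratio not above library mean plus 5 SD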;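 note: positive B-score marks a calcium rise read as TRPC4 activation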
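Assay system: HEK293 stable line with TRPC4beta plus mu-opioid receptor; schedule: 45 min room-temperature Fluo4 loading, 110 s read; technique: kinetic Fluo4 calcium fluorescence; evaluation: integrated baseline-normalised fluorescence ratio, converted to per-well B score; controls: buffer (low) and maximal DAMGO (high)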
TRPC4 block: TRPC4 (mouse) channel inhibition | Q9QUQ5 | HEK293 TRPC4beta/mu-opioid, DAMGO-evoked Fluo4 calcium flux; hits give low values | B-score at 10 µM | 300,000 compounds, 0.39% hits | AID 2247;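 active = B-score over 3 SD under the library average, no early fluorescence shift, positive overall ratio signal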
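Assay system: HEK293 cells with stable TRPC4beta plus mu-opioid receptor expression. Dosing: single dose. Measured by: Fluo4 Ca2+ flux fluorescence. Also added: DAMGO in two steps, submaximal then maximal. Read-out: B score from integrated Fluo4 fluorescence ratio.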
TRPC6 activator: mouse TRPC6 channel activation; 310,000 compounds, 0.13% hits; HEK293-TRPC6 membrane potential dye fluorescence; hits give high values; Q61143; B-score at 10 µM;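 active = B-score of the integrated fluorescence ratio above library mean plus 3 SD, and starting fluorescence ratio within library mean plus 5 SD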;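 note: higher score means more depolarization so channel activation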
TRPC6 inhibitor: inhibitors of mouse TRPC6 channel. HEK293-TRPC6, membrane potential dye, ACh-evoked depolarization; hits give low values. B-score at 10 µM. Q61143. 310,000 compounds, 1.1% hits. AID 2553;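 active = B-score under library mean minus 3 SD, initial fluorescence not abnormally high, positive integrated signal ratio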;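 note: B-score derived from integrated fluorescence ratio over the kinetic read; more negative B-score means stronger inhibition of depolarization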
Kir21 inh: inhibitors of mouse Kir2.1 inward-rectifier potassium channel. AID 1672. P35561. 310,000 compounds, 0.85% hits. HEK293-Kir2.1, FluxOR thallium flux fluorescence; hits give low values. B-score at 10 µM;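 active = fluorescence ratio B-score at or below minus 3 SD of library scores, with starting-brightness B-score within 2 SD, cut at about -4.2 in these data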;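 note: channel flux triggered by added potassium and thallium sulfate stimulus; B-score of peak minus minimum fluorescence over baseline after thallium stimulus; more negative B-score means stronger Kir2.1 block with less thallium influx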
A number is an active result. Most compounds without a hit are left out; they make up all but 2.9% or so of the library.

Screening O=C(CN1CCCCC1)Nc1ccccc1Oc1ccccc1 returned TRPC4 potent inactive, TRPC4 agonist inactive, TRPC4 block -5, TRPC6 activator inactive, TRPC6 inhibitor inactive and Kir21 inh -5.6.
Screening CN1CCCC(OC(=O)c2cc(Cl)ccc2Cl)C1 (stereo not given) returned TRPC4 potent 13, TRPC4 agonist 65, TRPC4 block inactive, TRPC6 activator inactive, TRPC6 inhibitor inactive and Kir21 inh inactive.
Screening COc1cc(OC)cc(C(=O)NC(=S)NNC(=O)Cc2cccs2)c1 returned TRPC4 potent inactive, TRPC4 agonist 147, TRPC4 block inactive, TRPC6 activator inactive, TRPC6 inhibitor inactive and Kir21 inh inactive.
For COc1cc(CN2CCCC(C(=O)N3CCc4ccccc4C3)C2)cc(OC)c1OC (stereo not given) the results were TRPC4 potent inactive, TRPC4 agonist 55, TRPC4 block inactive, TRPC6 activator inactive, TRPC6 inhibitor inactive and Kir21 inh inactive.
`C=C(C)Cn1c(SCC)nc2ccccc2c1=O` gave TRPC4 potent inactive, TRPC4 agonist inactive, TRPC4 block -5, TRPC6 activator inactive, TRPC6 inhibitor inactive and Kir21 inh inactive.
For O=c1c(-c2ccccc2)c(O)c2ccccc2n1-c1ccccc1 the results were TRPC4 potent inactive, TRPC4 agonist inactive, TRPC4 block inactive, TRPC6 activator inactive, TRPC6 inhibitor inactive and Kir21 inh inactive.
CC(=O)N(CCC(Cc1ccccc1)c1ccco1)Cc1ccco1 (stereo not given) was read as TRPC4 potent inactive, TRPC4 agonist inactive, TRPC4 block inactive, TRPC6 activator inactive, TRPC6 inhibitor inactive and Kir21 inh -12.1.
Screening O=C(O)c1ccc(N/N=C/c2c[nH]c3ccccc23)cc1 returned TRPC4 potent inactive, TRPC4 agonist inactive, TRPC4 block inactive, TRPC6 activator inactive, TRPC6 inhibitor -5.2 and Kir21 inh inactive.
`O=C1c2ccccc2S(=O)(=O)c2cc(C(=O)N(c3ccccn3)c3ccccn3)ccc21` gave TRPC4 potent inactive, TRPC4 agonist 135, TRPC4 block inactive, TRPC6 activator inactive, TRPC6 inhibitor inactive and Kir21 inh inactive.
`COCCSc1ccccc1C(=O)N1CCC(Cc2ccccc2)CC1` gave TRPC4 potent inactive, TRPC4 agonist 44, TRPC4 block -7, TRPC6 activator inactive, TRPC6 inhibitor inactive and Kir21 inh inactive.
`O/N=C/c1cccc[n+]1CCCCCC[n+]1ccccc1/C=N/O` gave TRPC4 potent inactive, TRPC4 agonist inactive, TRPC4 block inactive, TRPC6 activator inactive, TRPC6 inhibitor inactive and Kir21 inh inactive.
`CC(COc1ccccc1)N1CCC(CO)(Cc2ccccc2)CC1` (stereo not given) gave TRPC4 potent inactive, TRPC4 agonist inactive, TRPC4 block -9, TRPC6 activator inactive, TRPC6 inhibitor inactive and Kir21 inh inactive.
For CCOC(=O)C(=Cc1ccc(-n2ccnc2)cc1)C(=O)OCC the results were TRPC4 potent inactive, TRPC4 agonist inactive, TRPC4 block inactive, TRPC6 activator inactive, TRPC6 inhibitor inactive and Kir21 inh inactive.
COc1ccc(CN2CCNC(=O)C2CC(=O)NC2CCC2)c(OC)c1 (stereo not given) was read as TRPC4 potent inactive, TRPC4 agonist inactive, TRPC4 block inactive, TRPC6 activator inactive, TRPC6 inhibitor inactive and Kir21 inh inactive.
O=C(NC1CCN(Cc2ccccc2)CC1)C1CCCN(S(=O)(=O)c2cccc3nonc23)C1 (stereo not given) was read as TRPC4 potent 10, TRPC4 agonist inactive, TRPC4 block inactive, TRPC6 activator inactive, TRPC6 inhibitor inactive and Kir21 inh inactive.
Screening CCCCC(CC)c1nnc(NC(=O)c2cccs2)s1 (stereo not given) returned TRPC4 potent inactive, TRPC4 agonist inactive, TRPC4 block -9, TRPC6 activator inactive, TRPC6 inhibitor inactive and Kir21 inh inactive.
For O=C(NCc1cccc(Cl)c1)C1CCC(=O)N(CCN2CCOCC2)C1 (stereo not given) the results were TRPC4 potent inactive, TRPC4 agonist inactive, TRPC4 block inactive, TRPC6 activator inactive, TRPC6 inhibitor inactive and Kir21 inh inactive.
For OCCCc1nc2ccccc2n1CCc1ccccc1 the results were TRPC4 potent inactive, TRPC4 agonist inactive, TRPC6 activator inactive, TRPC6 inhibitor inactive and Kir21 inh inactive.
O=C(Nc1cccc([N+](=O)[O-])c1)NC1CCCCCCC1 was read as TRPC4 potent inactive, TRPC4 agonist inactive, TRPC4 block inactive, TRPC6 activator inactive, TRPC6 inhibitor inactive and Kir21 inh inactive.
Screening Cc1cc(C)c2nc(N(CCCN(C)C)C(=O)c3ccc(S(=O)(=O)N4CC(C)OC(C)C4)cc3)sc2c1 (stereo not given) returned TRPC4 potent inactive, TRPC4 agonist inactive, TRPC4 block inactive, TRPC6 activator inactive, TRPC6 inhibitor inactive and Kir21 inh inactive.
Screening COc1ccc(C(C(=O)NC2CCCCC2)N(C(=O)Cc2c[nH]c3ccccc23)c2ccccc2C)cc1OC (stereo not given) returned TRPC4 potent 11, TRPC4 agonist inactive, TRPC4 block inactive, TRPC6 activator inactive, TRPC6 inhibitor inactive and Kir21 inh inactive.
`O=C(NCC1CCCO1)C1CCCN(Cc2cnn(-c3ccccc3)c2-n2cccc2)C1` (stereo not given) gave TRPC4 potent inactive, TRPC4 agonist inactive, TRPC4 block inactive, TRPC6 activator inactive, TRPC6 inhibitor inactive and Kir21 inh inactive.
For CCOC(=O)c1c(C=O)c2sc(C)cc2n1C the results were TRPC4 potent inactive, TRPC4 agonist inactive, TRPC4 block inactive, TRPC6 activator inactive, TRPC6 inhibitor inactive and Kir21 inh inactive.
Cc1ccc(C)c(NC(=O)CN(C)C(=O)c2ccccc2Cc2ccccc2)c1 was read as TRPC4 potent inactive, TRPC4 agonist inactive, TRPC4 block inactive, TRPC6 activator inactive, TRPC6 inhibitor inactive and Kir21 inh -4.3.
For CC(C)(C)c1nc2c(Br)cc(Br)cc2c(=O)o1 the results were TRPC4 potent inactive, TRPC4 agonist inactive, TRPC4 block inactive, TRPC6 activator inactive, TRPC6 inhibitor inactive and Kir21 inh inactive.
For CC1CCN(CCOCCOc2ccc(Br)cc2Cl)CC1 the results were TRPC4 potent inactive, TRPC4 agonist inactive, TRPC4 block inactive, TRPC6 activator inactive, TRPC6 inhibitor inactive and Kir21 inh -7.6.
For CSc1ccc(C(=O)NCC(c2ccco2)N(C)C)cc1[N+](=O)[O-] (stereo not given) the results were TRPC4 potent inactive, TRPC4 agonist 293, TRPC4 block inactive, TRPC6 activator inactive, TRPC6 inhibitor inactive and Kir21 inh inactive.
Screening COc1ccc(OC)c2c(C)cc(N3CCN(C(=O)c4ccc(C)cc4)CC3)nc12 returned TRPC4 potent inactive, TRPC4 agonist inactive, TRPC4 block inactive, TRPC6 activator inactive, TRPC6 inhibitor inactive and Kir21 inh inactive.
`CON(C)c1nc(OCCNC(=O)OCc2ccc(Cl)cc2Cl)nc(N(C)C)n1` gave TRPC4 potent inactive, TRPC4 agonist inactive, TRPC4 block inactive, TRPC6 activator inactive, TRPC6 inhibitor inactive and Kir21 inh -4.28.
